Screening results (PubChem)
PLC-beta3 inh – PLC-beta3 (human) inhibition, primary screen. 370,000 compounds, 0.18% hits. Q01970. Purified PLC-beta3, fluorogenic substrate, fluorescence. AID 720704. inhibition, % at 12.2 µM; in the data active = inhibition above about 11%;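 also: 0% = median of compound wells on plate and 100% = full blocker control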
NTR1 ag – agonists of human neurotensin receptor NTR1 | P30989 | NTR1-U2OS beta-arrestin-GFP spot imaging, agonist mode | activation, % at 20 µM | 330,000 compounds, 0.17% hits | AID 493036;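 active = activation at or above 40% of the spot to cytoplasm intensity ratio, with at least 20 cells analyzed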;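 also: 0% = DMSO without peptide and 100% = 100 nM NTR1 peptide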
PLC-gamma1 inh – inhibitors of human phospholipase C gamma1. P19174. purified PLC-gamma1, fluorogenic substrate, fluorescence. inhibition, % at 12.2 µM. 370,000 compounds, 0.84% hits. AID 720700; in the data active = inhibition above about 9.5%
Arr AP2 block – human beta-arrestin and AP2 interaction inhibition; AID 504490; 340,000 compounds, 0.31% hits; FITC-arrestin peptide / GST-AP2 beads, flow cytometry; AP2 beta2 appendage carries R879A mutation; inhibition, % at 10 µM;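 active = inhibition above a set limit, near 3 SD of compounds lacking own fluorescence, cut at about 54% in these data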;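 also: plate controls were DMSO wells for no effect and 5 µM unlabelled arrestin peptide for full effect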
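Material – GST-tagged AP2 beta2-adaptin appendage (R879A) on 4 µm glutathione beads · Probe or stimulus – fluorescein-tagged arrestin peptide at 50 nM final · Timing – 12 min plus 1 h, RT · Detection – bead flow cytometry, FITC channel · Read-out basis – inhibition as reduced fluorescein signal on beads, percent · Medium – PBS plus Tween 20 (0.05%) and BSA (0.1%)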
NTR1 ag confirm – NTR1 (human) agonism, confirmed | shares compounds with NTR1 ag | NTR1-U2OS beta-arrestin-GFP translocation imaging | activation, % at 20 µM | 480 compounds, 38% hits | AID 504550;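 active = mean activation at 20 µM of at least 40%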;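 also: 0% = DMSO without peptide and 100% = 100 nM NTR1 peptide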
* hit, by the source's call; x = not tested or not shown. An excerpt weighted towards active compounds, which were near 1.3% of everything screened.

SMILES	PLC-beta3 inh	NTR1 ag	PLC-gamma1 inh	Arr AP2 block	NTR1 ag confirm
COc1cc(O)c(CC=C(C)C)c(O)c1C(=O)CCc1ccc(O)cc1	0.6	55.4*	1.1	-1.6	27.9
CC(C)(NO)/C(=N/O)c1cccs1	11.8*	-1.4	8.5	-42.1	x
CCn1cc(/C=C(\NC(=O)c2ccc(OC)cc2)C(=O)N2CCN(C)CC2)c2ccccc21	-19.2	0.3	-10.8	38.0	x
CCCNC(=O)c1cc(C2CCCCN2C(=O)c2ccc3ccccc3c2)on1 (stereo not drawn)	-1.9	x	-0.8	x	x
O=C(CCc1ccccc1)N[C@H]1[C@H](OC(=O)c2cccnc2)CCC[C@@]12C(=O)N(Cc1ccccc1)c1ccccc12	-13.2	x	1.0	x	x
COc1ccc2sc(-c3ccc(S(C)(=O)=O)cc3)c(C#CCO)c2c1	-385.9	56.6*	-247.4	4.9	56.8*
CC(C)CN(CC(C)C)C(=O)c1cn(C(C)c2ccccc2)nn1 (stereo not drawn)	2.7	x	2.8	x	x
Cn1c2ccccc2c(=O)c2c(=O)n(Cc3ccco3)c(-c3ccc(C(C)(C)C)cc3)nc21	x	40.5*	x	x	18.9
CCCCCC(=O)Nc1cccc(C2=NOC3(C2)C[C@H](C(N)=O)N(C(=O)COc2ccc(Cl)cc2)C3)c1 (stereo partly drawn)	5.0	41.6*	-0.2	27.8	5.5
C[C@H]1C(c2ccccc2F)O[C@]2(C[C@H](O)c3c(ccc4ccccc34)O2)C[C@@H]1O (stereo partly drawn)	-16.8	x	-10.9	x	x
O=C(CSc1ccc(Cl)cc1)Nc1cccc(-c2nc3ncccc3o2)c1	-2.4	52.1*	-0.5	-2.3	33.0
Cc1ccc(-n2ncc3c(N4CCN(c5ccccc5)CC4)ncnc32)c(C)c1	1.9	61.9*	-1.6	9.5	60.9*
CC(C)(C)c1ccc(OCCOc2ccc(C(C)(C)C)cc2NC=O)c(NC=O)c1	0.3	42.9*	2.2	5.4	22.6
Cc1cc2c3c(c1)C(C)(c1ccccc1)CC(C)(C)N3C(=O)C21C(C#N)=C(N)OC2=C1C(=O)CC(C)(C)C2 (stereo not drawn)	-1.0	40.4*	0.9	-6.6	41.9*
C=CCN1C(=O)[C@@H](CC(=O)NCCCC)[C@]2(C(=O)OCC)CCCCC/C=C/12	0.6	x	-1.5	x	x
CC(C)c1ccc(/C=N/NC(=O)CN(c2cccc(Cl)c2Cl)S(C)(=O)=O)cc1	0.0	48.1*	-0.8	15.2	39.6
CSc1ccc(CN(C)C(=O)CN2C(=O)NC3(CCCC3)C2=O)cc1	-8.6	1.6	2.1	24.0	x
O=C1Nc2ccc(Br)cc2/C1=C/C(=O)c1ccc2c(c1)OCO2	-14.3	55.4*	-8.9	-18.1	x
COC(=O)[C@]12C[C@H](CC(=O)N3CCSCC3)C(=O)N(Cc3ccccc3)C1=C[C@H](COCc1ccccc1)O[C@@H]2C	-0.4	x	-1.2	x	x
O=C(Oc1ccc(Br)cc1C(=O)/C=C/c1ccccc1F)c1ccco1	-31.9	54.7*	-15.8	-10.3	40.3*
C[C@H]1[C@@H](NC(=O)c2ccc(O)cc2)CC[C@@]23CCCN2C(=O)CCC[C@@H]13	6.4	x	-2.9	x	x
COc1cc2c(cc1NC(=O)COc1ccc3ccccc3c1)oc1ccccc12	4.7	-1.7	0.6	-1.9	x
Cc1cccc(NC(=O)c2nc[nH]c2C(=O)N[C@@H](C)c2ccccc2)c1	-31.9	50.5*	2.5	26.3	37.5
O=C(N=C1N=C2C=CC(Br)=CN2Cc2ccccc21)c1ccc([N+](=O)[O-])cc1[N+](=O)[O-]	10.9*	5.6	12.8*	-0.9	x
COC(=O)[C@]12C[C@H](CC(=O)NCCCCc3ccccc3)C(=O)N(Cc3ccco3)C1=C[C@H](C(C)C)O[C@@H]2C1CC1	1.3	x	-1.3	x	x
SMILES	PLC-beta3 inh	NTR1 ag	PLC-gamma1 inh	Arr AP2 block	NTR1 ag confirm
N=C1C(c2nc3ccccc3[nH]2)=C(O)CN1c1ccc(F)cc1	-0.1	-1.5	-0.6	5.5	x
O=C1c2ccccc2C(=O)N1CCCCN(C(=O)c1cc([N+](=O)[O-])cc([N+](=O)[O-])c1)c1ccc(Cl)cc1	2.1	6.4	0.8	5.8	x
CC(C)(C)C(=O)Cn1ncc(Cl)c(Cl)c1=O	3.0	x	0.3	7.4	x
COc1cc([N+](=O)[O-])ccc1NC(=O)Nc1nc2c(s1)CCCC2	4.6	42.6*	8.3	34.6	17.7
Cc1cccc(C(=O)Oc2ccc(/C=N/NC(=O)c3ccc(O)cc3)cc2)c1	3.6	53.0*	6.7	34.0	13.9
CCc1c(-c2ccccc2F)ncn1CCc1ccccc1OC	0.0	x	-2.5	x	x
NC(=S)N/N=C/c1ccccc1OCCSc1ccc(Cl)cc1	-2.8	43.0*	-0.5	4.3	26.6
CC1(C)Oc2cc(N)c([N+](=O)[O-])cc2O1	10.2	-0.5	32.5*	10.2	x
O=C(Nc1cccc(-c2nc3ccccc3[nH]2)c1)c1cccc(NC(=O)c2ccco2)c1	-31.1	41.1*	-34.4	2.5	x
O=S(=O)(NCC(Nc1ccccc1)c1ccccc1)c1ccc(Cl)cc1 (stereo not drawn)	3.3	43.9*	3.2	6.0	7.5
Cc1cccn2c(=O)c3cc(C(=O)NCCc4ccccc4)c(=N)n(Cc4ccco4)c3nc12	-421.9	57.1*	-245.5	5.5	x
N#CCC[C@@H]1CC[C@]2(CCCN(C(=O)c3ccc4ccccc4n3)C2)O1	2.1	x	0.5	x	x
Cc1ccc(NC(=O)c2cccc(NC3=NC4CS(=O)(=O)CC4S3)c2)cc1C (stereo not drawn)	0.4	-1.0	1.7	3.3	x
C=CCN(CC#Cc1ccccc1)Cc1ccc(OC)cc1OC	-0.4	x	-1.4	x	x
CN1C(=O)[C@@](O)(c2cccn2C)c2cc(Cl)ccc21	-1.9	x	0.3	x	x
Cc1ccnc(Nc2nc(-c3ccc(F)cc3)cs2)c1	-6.3	48.7*	-2.7	3.1	3.2
COCC#Cc1cnc2c(c1)C(=O)N([C@@H](C)CO)C[C@H](C)[C@H](CN(C)C(=O)c1ccc3c(c1)OCO3)O2	1.0	x	-2.5	x	x
O=C(/C=C/c1cccnc1)c1ccc(F)c(F)c1	0.0	60.7*	1.4	-9.6	69.5*
Cc1cccc(NS(=O)(=O)c2cccc(C(=O)NCC(c3ccco3)N3CCCCC3)c2)c1 (stereo not drawn)	0.6	2.0	2.0	8.0	x
CCOC(=O)N1CCN(C(=O)C[C@@H]2C(=O)N(Cc3ccc(OC)cc3)/C3=C/CCCCC[C@@]32C(=O)OCC)CC1	-4.5	x	0.9	x	x
O=C(NC1CCCCN(Cc2ccc(Cl)cc2)C1=O)c1ccc(F)cc1 (stereo not drawn)	-0.3	x	0.1	x	x
CCOc1cc(/C=N/Nc2nnc(C)n2N)ccc1OC(C)=O	-0.2	1.7	8.3	0.9	x
COC(=O)[C@]12C[C@H](CC(=O)N3CCSCC3)C(=O)N(Cc3ccccc3)C1=C[C@H](C(C)(C)C)O[C@@H]2C	-0.1	x	0.6	x	x
Nc1[nH]c(C(=O)c2ccccc2)c(-c2ccc(Cl)cc2F)c1C(=O)NCCc1c[nH]c2ccccc12	-16.0	x	-11.2	x	x
CC(Sc1nnc(-c2ccccc2)c(-c2ccccc2)n1)C(=O)NCC1CCCO1 (stereo not drawn)	-1.2	-1.0	12.2*	2.4	x
